Measured values taken from ChEMBL document CHEMBL2016576, “Design, synthesis and structure-activity-relationship of 1,5-tetrahydronaphthyridines as CETP inhibitors” (Bioorg Med Chem Lett, 2012).

Experiments:
[1] = Clearance in cynomolgus monkey at 1 mg/kg, iv and 3 mg/kg, po after 72 hrs; format: ADME, organism-based, Macaca fascicularis; details: in vivo
[2] = Clearance in Sprague-Dawley rat at 1 mg/kg, iv and 3 mg/kg, po after 72 hrs; format: ADME, organism-based; details: in vivo
[3] = target: T1, Cholesteryl ester transfer protein (Homo sapiens, UniProt P11597); assay: Inhibition of CETP in human plasma assessed as reduction in fluorescent intensity by fluorescence analysis
T1 sequence (P11597 whole entry): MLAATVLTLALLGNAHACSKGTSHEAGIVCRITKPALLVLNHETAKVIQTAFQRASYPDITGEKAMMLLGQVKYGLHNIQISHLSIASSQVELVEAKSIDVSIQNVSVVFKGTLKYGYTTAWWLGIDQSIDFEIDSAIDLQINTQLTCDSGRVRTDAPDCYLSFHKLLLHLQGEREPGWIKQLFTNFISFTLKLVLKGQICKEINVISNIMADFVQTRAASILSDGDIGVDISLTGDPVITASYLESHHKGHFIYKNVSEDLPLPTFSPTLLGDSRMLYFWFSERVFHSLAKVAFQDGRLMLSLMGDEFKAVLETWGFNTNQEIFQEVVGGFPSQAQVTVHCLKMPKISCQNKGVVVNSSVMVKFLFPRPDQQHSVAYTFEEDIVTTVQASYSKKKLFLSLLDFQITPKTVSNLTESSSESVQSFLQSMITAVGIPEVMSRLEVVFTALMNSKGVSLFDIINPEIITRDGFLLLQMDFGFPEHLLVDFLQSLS

[4] = Clearance in beagle dog at 1 mg/kg, iv and 3 mg/kg, po after 72 hrs; format: ADME, organism-based, Canis lupus familiaris; details: in vivo
[5] = Oral bioavailability in Sprague-Dawley rat at 3 mg/kg after 72 hrs; format: ADME, organism-based; details: in vivo
[6] = Oral bioavailability in cynomolgus monkey at 3 mg/kg after 72 hrs; format: ADME, organism-based, Macaca fascicularis; details: in vivo
[7] = Oral bioavailability in beagle dog at 3 mg/kg after 72 hrs; format: ADME, organism-based, Canis lupus familiaris; details: in vivo
[8] = test system: Mus musculus; assay: Ex-vivo inhibition of CETP activity in transgenic mouse harboring human CETP/human ApoA1 gene at 30 mg/kg, po measured after 8 hrs; format: functional
Summary of the method: (§1)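 Male hCETP/hApoA1 heterozygous dual transgenic mice given 30 mg/Kg orally in corn oil (79.5%)/oleic acid (20%)/labrafil (0.5%); blood taken over an 8 h time course; serum tested ex vivo for CETP activity and in vivo serum HDL-c measured.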

[9] = test system: Mus musculus; assay: Increase in HDL-cholesterol level in transgenic mouse harboring human CETP/human ApoA1 gene at 30 mg/kg, po measured after 8 hrs; format: functional; summary of the method: as §1
[10] = test system: cortisol synthase mRNA; assay: Induction of cortisol synthase mRNA level in human NCI-H295 cells by in vitro branched DNA method relative to control; format: cell-based; details: read-out: FC
Summary of the method: (§2)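 Human adrenal H295 cells were assayed in vitro. CYP11B2 (aldosterone synthase) and CYP11B1 (cortisol synthase) mRNA were quantified by branched DNA, and induction was expressed relative to untreated control.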

[11] = test system: aldosterone synthase mRNA; assay: Induction of aldosterone synthase mRNA level in human NCI-H295 cells by in vitro branched DNA method relative to control; format: cell-based; details: read-out: FC; summary of the method: as §2
[12] = Induction of cortisol synthase mRNA level in human NCI-H295 cells by in vitro branched DNA method; format: cell-based

## CC[C@@H]1C[C@H](N(Cc2cc(C(F)(F)F)cc(C(F)(F)F)c2)c2nnn(C)n2)c2nc(C(F)(F)F)ccc2N1C(=O)OC(C)C
[1]
  clearance: 0.7 mL/min/kg
[2]
  clearance: 5.5 mL/min/kg
[3]
  IC50: 23 nM
[4]
  clearance: 1.5 mL/min/kg
[5]
  bioavailability: 31%
[6]
  bioavailability: 18%
[7]
  bioavailability: 49%
[8]
  inhibition in vivo at 30 mg/kg: 91.6%
[9]
  Activity: 134%
[10]
  fold induction: 10
[11]
  fold induction: 10

## CC[C@@H]1C[C@H](N(Cc2cc(C(F)(F)F)cc(C(F)(F)F)c2)c2nnn(C)n2)c2nc(C)ccc2N1C(=O)OC(C)C
[1]
  clearance: 2.2 mL/min/kg
[2]
  clearance: 16.4 mL/min/kg
[3]
  IC50: 22 nM
[5]
  bioavailability: 18%
[6]
  bioavailability: 32%
[8]
  inhibition in vivo at 30 mg/kg: 105%
[9]
  Activity: 147.8%

## CCOC(=O)N1c2ccc(C(F)(F)F)cc2[C@@H](N(Cc2cc(C(F)(F)F)cc(C(F)(F)F)c2)C(=O)OC)C[C@H]1CC [TORCETRAPIB]
[12]
  Activity: Toxic

## CC[C@@H]1C[C@H](N(Cc2cc(C(F)(F)F)cc(C(F)(F)F)c2)c2noc(C)n2)c2nc(C(F)(F)F)ccc2N1C(=O)OC(C)C (racemic)
[3]
  IC50: 74 nM

## CC[C@@H]1C[C@H](N(Cc2cc(C(F)(F)F)cc(C(F)(F)F)c2)c2nnn(C)n2)c2nc(C(F)(F)F)ccc2N1C(=O)OCC(C)(C)C(=O)O
[3]
  IC50: 139 nM

## CC[C@@H]1C[C@H](N(Cc2cc(C(F)(F)F)cc(C(F)(F)F)c2)C(C)=O)c2nc(Br)ccc2N1C(=O)OC(C)C (racemic)
[3]
  IC50: 1300 nM

## CCC1CC(N(Cc2cc(C(F)(F)F)cc(C(F)(F)F)c2)C(C)=O)c2ccc(C)nc2N1C(=O)OC(C)C (stereo not drawn)
[3]
  IC50: 44100 nM

## CC[C@@H]1C[C@H](N(Cc2cc(C(F)(F)F)cc(C(F)(F)F)c2)c2cc(C)n[nH]2)c2nc(C(F)(F)F)ccc2N1C(=O)OC(C)C (racemic)
[3]
  IC50: 203 nM

## CC[C@@H]1C[C@H](N(Cc2cc(C(F)(F)F)cc(C(F)(F)F)c2)c2nnn(C)n2)c2nc(C(F)(F)F)ccc2N1C(=O)OC1CCN(C)CC1
[3]
  IC50: 72 nM

## CC[C@@H]1C[C@H](N(Cc2cc(C(F)(F)F)cc(C(F)(F)F)c2)c2cc(C)no2)c2nc(C(F)(F)F)ccc2N1C(=O)OC(C)C (racemic)
[3]
  IC50: 154 nM

## CC[C@@H]1C[C@H](N(Cc2cc(C(F)(F)F)cc(C(F)(F)F)c2)c2nnn(C)n2)c2nc(N3CCCC3)ccc2N1C(=O)OC(C)C
[3]
  IC50: 471 nM

## CC[C@@H]1C[C@H](N(Cc2cc(C(F)(F)F)cc(C(F)(F)F)c2)c2nnn(C)n2)c2nc(C(F)(F)F)ccc2N1CCC(C)C
[3]
  IC50: 825 nM
